We go through twelve compounds from ChEMBL document CHEMBL3804828, “2,4,6-Triaminopyrimidine as a Novel Hinge Binder in a Series of PI3Kδ Selective Inhibitors” (J Med Chem, 2016).

SMILES strings stand for the structures.

Data set [1] addresses T1, Aldehyde oxidase (Homo sapiens, UniProt Q06278).
T1 sequence (Q06278 whole entry): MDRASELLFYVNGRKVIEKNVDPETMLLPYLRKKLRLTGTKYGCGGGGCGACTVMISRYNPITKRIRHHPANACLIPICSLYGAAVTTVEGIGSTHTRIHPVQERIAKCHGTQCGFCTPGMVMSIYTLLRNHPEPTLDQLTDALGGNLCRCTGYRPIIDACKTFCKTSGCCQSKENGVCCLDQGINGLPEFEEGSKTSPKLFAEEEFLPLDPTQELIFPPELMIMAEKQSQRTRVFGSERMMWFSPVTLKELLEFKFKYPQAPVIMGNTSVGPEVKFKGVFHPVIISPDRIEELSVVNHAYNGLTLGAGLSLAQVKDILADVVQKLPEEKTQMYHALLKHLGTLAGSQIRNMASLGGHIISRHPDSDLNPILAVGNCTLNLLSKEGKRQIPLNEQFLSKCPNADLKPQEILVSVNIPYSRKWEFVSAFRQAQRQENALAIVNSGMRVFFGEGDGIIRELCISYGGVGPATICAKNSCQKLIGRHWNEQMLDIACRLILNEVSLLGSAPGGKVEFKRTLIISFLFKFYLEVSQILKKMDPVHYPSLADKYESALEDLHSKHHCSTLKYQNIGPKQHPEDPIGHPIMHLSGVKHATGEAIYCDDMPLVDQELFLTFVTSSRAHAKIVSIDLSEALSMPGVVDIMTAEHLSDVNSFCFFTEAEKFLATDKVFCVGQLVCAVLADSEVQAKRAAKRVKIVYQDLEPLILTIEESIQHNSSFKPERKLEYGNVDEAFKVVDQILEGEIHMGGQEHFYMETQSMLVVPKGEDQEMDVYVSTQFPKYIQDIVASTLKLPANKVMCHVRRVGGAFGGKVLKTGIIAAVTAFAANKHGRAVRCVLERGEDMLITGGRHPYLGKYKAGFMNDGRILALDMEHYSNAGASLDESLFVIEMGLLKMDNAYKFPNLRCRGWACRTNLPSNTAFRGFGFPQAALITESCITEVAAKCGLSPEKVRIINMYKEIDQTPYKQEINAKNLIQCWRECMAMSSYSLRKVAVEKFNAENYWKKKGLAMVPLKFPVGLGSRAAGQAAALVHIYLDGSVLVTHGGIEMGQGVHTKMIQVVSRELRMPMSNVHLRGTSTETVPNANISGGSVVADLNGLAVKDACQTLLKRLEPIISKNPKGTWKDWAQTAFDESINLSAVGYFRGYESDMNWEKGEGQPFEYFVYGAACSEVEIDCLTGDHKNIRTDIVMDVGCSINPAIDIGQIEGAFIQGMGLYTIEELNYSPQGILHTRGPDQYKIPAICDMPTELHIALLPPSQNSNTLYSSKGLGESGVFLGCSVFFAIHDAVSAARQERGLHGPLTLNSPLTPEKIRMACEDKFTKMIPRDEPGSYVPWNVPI
Briefly: Drug metabolism in human hepatocytes assessed as aldehyde oxidase mediated (S)-4-Amino-6-((1-(5-chloro-4-oxo-3-phenyl 3,4-dihydroquinazolin-2-yl)ethyl)amino)-2-hydroxypyrimidine-5-carbonitrile formation at 1 uM by LC/MS/MS analysis. In kind it is ADME, cell-based, Hepatocyte.

Data set [2] is filed under the species Homo sapiens. Briefly: Selectivity ratio of IC50 for human recombinant PI3Kbeta to IC50 for human full length PI3Kdelta catalytic subunit/p85alpha. The essentials:
(§1)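 Ratio calculated from the isoform-specific PI3K IC50 values, with enzyme assays run in quadruplicate.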

A short description of data set [3]: Clearance in human hepatocytes at 1 uM by LC/MS/MS analysis. The format is ADME, cell-based, Hepatocyte. An outline of the steps:
(§2)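 Human hepatocytes, incubated with and without the aldehyde oxidase inhibitor raloxifene; predicted clearance calculated from turnover.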

The test system of data set [4] is Liver microsome. Briefly: Clearance in rat liver microsomes at 1 uM by LC/MS/MS analysis in presence of NADPH generating system. The format is ADME. (Liver microsomes are vesicles of endoplasmic reticulum, rich in cytochrome P450 enzymes.)
Data set [5] deals with Liver microsome. The data set is described as follows: Clearance in human liver microsomes at 1 uM by LC/MS/MS analysis in presence of NADPH generating system. The format is ADME.
The nature of data set [6]: Half life in Sprague-Dawley rat at 0.44 mg/kg, iv by LC/MS/MS analysis. In kind it is ADME, organism-based. Particulars: in vivo. The essentials:
(§3)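 Single intravenous dose of 0.44 mg/kg to Sprague-Dawley rats, formulated at 0.09 mg/mL in 5% ethanol, 75% PEG 400 and 20% citrate buffer (pH 3.0). Three animals per dosing route. Volume of distribution taken at steady state.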

The species entered for data set [7] is Homo sapiens. The data set is described as follows: Selectivity ratio of IC50 for human full length PI3Kgamma to IC50 for human full length PI3Kdelta catalytic subunit/p85alpha. The essentials:
as §1

The nature of data set [8]: Volume of distribution at steady state in Sprague-Dawley rat at 0.44 mg/kg, iv by LC/MS/MS analysis. In kind it is ADME, organism-based. The note with it: in vivo, read-out: Vdss. An outline of the steps:
as §3

Data set [9] addresses PI3-kinase p110-delta/p85-alpha (Homo sapiens, UniProt O00329). The data set is described as follows: Inhibition human full length PI3Kdelta catalytic subunit/p85alpha assessed as formation of PIP3 after 30 mins by europium labeled GRP-based TR-FRET assay. In kind it is protein-complex assay. (In TR-FRET formats the signal depends on donor and acceptor labels being close together.)

The species named for data set [10] is Homo sapiens. Briefly: Selectivity ratio of IC50 for human full length PI3Kalpha catalytic subunit/p85alpha to IC50 for human full length PI3Kdelta catalytic subunit/p85alpha. An outline of the steps: as §1
The next data set deals with Hepatocyte. Briefly: Clearance in human hepatocytes at 1 uM by LC/MS/MS in presence of aldehyde oxidase inhibitor raloxifene. In kind it is ADME, cell-based. An outline of the steps: as §2
Data set [11] is described as follows: Clearance in Sprague-Dawley rat at 0.44 mg/kg, iv by LC/MS/MS analysis. In kind it is ADME, organism-based. The note with it: in vivo. The essentials: as §3
Data set [12] addresses T1, Aldehyde oxidase. The data set is described as follows: Drug level in human hepatocytes assessed as aldehyde oxidase-mediated compound formation treated with (S)-4-Amino-6-((1-(5-chloro-4-oxo-3-phenyl-3,4-dihydroquinazolin-2-yl)ethyl)amino)pyrimidine-5-carbonitrile at 1 uM by LC/MS/MS analysis. The format is ADME, cell-based, Hepatocyte.
The target of data set [13] is T1, Aldehyde oxidase. Briefly: Drug metabolism in human hepatocytes assessed as aldehyde oxidase mediated M1 formation at 1 uM by LC/MS/MS analysis. In kind it is ADME, cell-based, Hepatocyte.

Sequence of PI3-kinase p110-delta/p85-alpha (P27986 whole entry): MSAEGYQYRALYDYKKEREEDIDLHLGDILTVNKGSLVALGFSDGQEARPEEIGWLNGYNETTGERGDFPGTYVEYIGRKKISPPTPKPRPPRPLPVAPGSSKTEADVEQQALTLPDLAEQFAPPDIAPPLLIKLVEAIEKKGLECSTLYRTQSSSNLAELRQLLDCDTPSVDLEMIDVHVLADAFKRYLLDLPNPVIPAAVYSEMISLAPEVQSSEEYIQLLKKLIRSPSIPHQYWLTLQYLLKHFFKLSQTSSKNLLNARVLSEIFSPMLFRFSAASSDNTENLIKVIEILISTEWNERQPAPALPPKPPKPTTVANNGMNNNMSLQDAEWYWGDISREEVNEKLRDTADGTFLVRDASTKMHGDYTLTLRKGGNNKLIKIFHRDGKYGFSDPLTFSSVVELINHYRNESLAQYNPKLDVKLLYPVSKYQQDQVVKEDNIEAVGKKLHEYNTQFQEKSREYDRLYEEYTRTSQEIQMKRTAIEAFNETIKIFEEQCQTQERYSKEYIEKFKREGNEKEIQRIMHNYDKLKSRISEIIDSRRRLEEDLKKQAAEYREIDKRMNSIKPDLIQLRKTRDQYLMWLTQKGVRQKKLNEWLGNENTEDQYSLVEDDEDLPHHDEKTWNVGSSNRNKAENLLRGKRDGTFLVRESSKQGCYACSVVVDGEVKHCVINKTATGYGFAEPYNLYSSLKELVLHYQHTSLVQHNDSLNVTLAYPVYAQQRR
Sequence of PI3-kinase p110-delta/p85-alpha (O00329 whole entry): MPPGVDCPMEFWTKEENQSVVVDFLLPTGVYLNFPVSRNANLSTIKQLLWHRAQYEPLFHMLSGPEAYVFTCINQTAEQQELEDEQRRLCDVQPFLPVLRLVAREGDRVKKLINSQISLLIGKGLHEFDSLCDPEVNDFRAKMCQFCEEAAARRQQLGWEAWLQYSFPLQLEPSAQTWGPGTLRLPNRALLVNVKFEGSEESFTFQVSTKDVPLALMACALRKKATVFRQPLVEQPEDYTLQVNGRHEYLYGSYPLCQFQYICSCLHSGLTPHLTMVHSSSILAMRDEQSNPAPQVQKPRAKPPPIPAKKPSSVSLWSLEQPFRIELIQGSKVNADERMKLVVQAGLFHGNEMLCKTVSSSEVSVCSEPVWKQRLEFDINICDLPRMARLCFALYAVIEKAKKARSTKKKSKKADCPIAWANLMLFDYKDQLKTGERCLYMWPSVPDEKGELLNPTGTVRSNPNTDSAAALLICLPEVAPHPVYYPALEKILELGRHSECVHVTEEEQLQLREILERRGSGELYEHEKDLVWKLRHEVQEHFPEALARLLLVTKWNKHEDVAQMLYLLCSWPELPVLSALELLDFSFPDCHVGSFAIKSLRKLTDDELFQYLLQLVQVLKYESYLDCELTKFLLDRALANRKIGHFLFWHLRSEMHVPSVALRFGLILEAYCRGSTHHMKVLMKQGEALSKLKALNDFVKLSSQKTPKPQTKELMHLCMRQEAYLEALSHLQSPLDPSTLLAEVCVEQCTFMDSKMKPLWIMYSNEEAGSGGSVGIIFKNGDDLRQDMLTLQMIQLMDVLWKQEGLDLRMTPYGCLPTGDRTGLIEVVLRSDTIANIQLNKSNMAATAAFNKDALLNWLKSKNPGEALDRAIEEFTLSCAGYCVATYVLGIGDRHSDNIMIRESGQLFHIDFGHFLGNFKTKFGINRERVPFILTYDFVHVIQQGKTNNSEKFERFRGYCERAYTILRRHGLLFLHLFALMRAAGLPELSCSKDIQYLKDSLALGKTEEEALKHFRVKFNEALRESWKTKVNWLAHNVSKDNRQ

In the case of `C[C@H](Nc1ncnc(N)c1C#N)c1nc2cccc(Cl)c2c(=O)n1-c1ccccc1`, the Drug metabolism entry on Aldehyde oxidase [1] is recorded as “metabolite_detected”. In addition, the Ratio IC50 in the data set filed under Homo sapiens [2] stood at 200; in the data set filed under Homo sapiens [2] (tested as the 2H-labelled form), 70; in the data set filed under Homo sapiens [7], 680; in the data set filed under Homo sapiens [7] (tested as the 2H-labelled form), 420; in the data set filed under Homo sapiens [10], 4600; in the data set listed under Homo sapiens [10] (tested as the 2H-labelled form), 1200. For the same compound, the CLhep predicted at 1 µM in data set [3] is 0.88 L/h/kg. The CLH with Liver microsome [4] was 0.2 L/h/kg; with Liver microsome [5], 0.1 L/h/kg; in the data set with Hepatocyte, 0.09 L/h/kg. For the same compound, in data set [6], the half-life (commonly the time in which the quantity being followed falls by half) is 2.6 h. Also, the Vd in data set [8] is 2.6 L/kg. Besides, in data set [9], the IC50 (as a rule, the midpoint of a concentration-inhibition curve) stood at 0.4 nM. Also, the clearance (commonly the rate of elimination divided by the concentration) in data set [11] was 1.1 L/h/kg.

Regarding `C[C@H](Nc1ncnc(N)c1C(F)(F)F)c1nc2cccc(Cl)c2c(=O)n1-c1ccccc1`, the Ratio IC50 in the data set listed under Homo sapiens [2] came to 340; in the data set filed under Homo sapiens [7], 560; in the data set listed under Homo sapiens [10], 1200. Further, in [3], the CLhep predicted at 1 µM was 0.59 L/h/kg. Also, the IC50 in data set [9] came to 1.8 nM. Besides, the CLH with Hepatocyte was 0.12 L/h/kg.

As to `C[C@H](Nc1ncnc(N)c1C(N)=O)c1nc2cccc(Cl)c2c(=O)n1-c1ccccc1`, the Ratio IC50 in the data set filed under Homo sapiens [2] worked out at 310; in the data set listed under Homo sapiens [7], 310; in the data set filed under Homo sapiens [10] it was 860. Moreover, the CLhep predicted at 1 µM in data set [3] was 0.27 L/h/kg. The half-maximal inhibitory concentration (IC50) in data set [9] was 11 nM. Besides, the CLH in the data set with Hepatocyte was found to be 0.08 L/h/kg.

Consider `C[C@H](Nc1nc(O)nc(N)c1C#N)c1nc2cccc(Cl)c2c(=O)n1-c1ccccc1`, for which the Drug metabolism entry at Aldehyde oxidase [12] is recorded as “metabolite_detected”.

Consider `Cc1c(N)ncnc1N[C@@H](C)c1nc2cccc(Cl)c2c(=O)n1-c1ccccc1`, for which the Ratio IC50 was 380 in the data set filed under Homo sapiens [2], 700 in the data set filed under Homo sapiens [7] and 700 in the data set listed under Homo sapiens [10]. Besides, in data set [3], the CLhep predicted at 1 µM was 0.73 L/h/kg. The IC50 in data set [9] is 14 nM. Besides, the CLH in the data set on Hepatocyte is 0.25 L/h/kg.

For the compound `C[C@H](Nc1ncnc(N)c1C#Cc1ccc(F)cn1)c1nc2cccc(Cl)c2c(=O)n1-c1ccccc1`, the Ratio IC50 in the data set listed under Homo sapiens [2] was 330; in the data set listed under Homo sapiens [7], 470; in the data set listed under Homo sapiens [10], 2600. The CLhep predicted at 1 µM in [3] is 0.51 L/h/kg. In addition, the IC50 in [9] is 1.2 nM. Besides, at Aldehyde oxidase [13], the Drug metabolism result is reported as “metabolite_detected”. Moreover, the CLH in the data set with Hepatocyte is 0.13 L/h/kg.

As to `C[C@H](Nc1nc(N)nc(Cl)c1C#N)c1nc2cccc(Cl)c2c(=O)n1-c1ccccc1`, the Ratio IC50 in the data set filed under Homo sapiens [2] turned out to be 100; in the data set listed under Homo sapiens [7], 25; in the data set listed under Homo sapiens [10] it was 530. In addition, in [3], the CLhep predicted at 1 µM is 0.82 L/h/kg. Further, the IC50 in data set [9] is 1 nM.

For the compound `C[C@H](Nc1nc(N)nc(N)c1C#N)c1nc2cccc(Cl)c2c(=O)n1-c1ccccc1`, the Ratio IC50 is 80 in the data set filed under Homo sapiens [2], 60 in the data set listed under Homo sapiens [7] and 2200 in the data set listed under Homo sapiens [10]. Moreover, the CLhep predicted at 1 µM in data set [3] was 0.21 L/h/kg. Moreover, the IC50 in [9] was 0.1 nM. The CLH in the data set with Hepatocyte worked out at 0.1 L/h/kg.

As to `C[C@H](Nc1nc(N)nc(N)c1Cl)c1nc2cccc(Cl)c2c(=O)n1-c1ccccc1`, the figures for the Ratio IC50 in the data set filed under Homo sapiens [2], in the data set listed under Homo sapiens [7] and in the data set listed under Homo sapiens [10] were 370, 200 and 2700, respectively. Besides, the CLhep predicted at 1 µM in data set [3] is 0.65 L/h/kg. The IC50 in [9] is 0.9 nM.

As for `C[C@H](Nc1nc(N)nc(N)c1C#N)c1nc2c(F)cccc2c(=O)n1-c1cc(F)cc(F)c1`, the Ratio IC50 is 920 in the data set listed under Homo sapiens [2], 130 in the data set listed under Homo sapiens [7] and 810 in the data set filed under Homo sapiens [10]. Also, the CLhep predicted at 1 µM in [3] was 0.53 L/h/kg. The IC50 in data set [9] was determined as 3.5 nM.

Consider `C[C@H](Nc1nc(N)nc(N)c1C#N)c1nc2c(C#N)cccc2c(=O)n1-c1cc(F)cc(F)c1`, for which the Ratio IC50 in the data set filed under Homo sapiens [2] turned out to be 1200; in the data set filed under Homo sapiens [7], 800; in the data set filed under Homo sapiens [10] it was 1700. Further, the CLhep predicted at 1 µM in data set [3] is 0.5 L/h/kg. The IC50 in data set [9] is 5.9 nM.

For the compound `[2H]c1nc(N)c(C#N)c(N[C@@H](C)c2nc3cccc(Cl)c3c(=O)n2-c2ccccc2)n1`, in [3], the CLhep predicted at 1 µM was 0.5 L/h/kg. Also, the IC50 in data set [9] turned out to be 1.2 nM. In the data set on Hepatocyte, the CLH was 0.1 L/h/kg.
